Assay outcomes: PubChem BioAssay, several laboratories
Compounds with a hit are over-represented: about 3% of the library has one in this group of screens.
Yeast superoxide = caloric restriction mimetics inhibiting age-related superoxide in yeast; superoxide response (% of plate mean), % at 10 µM; S. cerevisiae aged cells, superoxide DHE fluorescence; hits give low values; 330,000 compounds, 0.18% hits;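 active = superoxide response under a set limit, about three screen SD below normal, cut at about 65% in these data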;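 note: yeast aged for seven days with compound at 30 °C before DHE staining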
T cruzi repl = T. cruzi replication inhibition; AID 1885; T. cruzi beta-gal in NIH3T3, luminescence, 90 h; inhibition, % (concentration not given with the values); 300,000 compounds, 1.4% hits;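 active = mean inhibition across valid replicates above about 55%, limit read from the data; inconclusive = mean below that limit but half or more replicates reach it; inactive = mean below it, under half of replicates reach it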;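 note: signal also drops with host cell toxicity which is not excluded here; higher percent means less beta-gal luminescence so fewer parasites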
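compound dosing = single 50 nL compound addition per well in DMSO | material = NIH/3T3 host cells with β-galactosidase reporter T. cruzi | input = 5,000 host fibroblasts per well | timing = ≥90 h infection period, 3 h prior cell attachment | read-out basis = percent inhibition of parasite-derived β-gal signal | detection = GalScreen β-gal luminescence, detergent lysis, 60 min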
HIF activator = HIF pathway transcriptional activation; U2OS HRE-luciferase reporter, luminescence; normalized: DMSO 0%, desferrioxamine 100%; activation, % at 7.5 µM (by protocol); 300,000 compounds, 0.32% hits;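 active = mean activation of at least 10% of the iron chelator positive control signal, with at least half of replicates also reaching 10%; inconclusive = mean and replicate majority disagree about reaching 10%; inactive = mean and most replicates under 10%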
NRP1-CendR mod = alters CendR peptide binding to human NRP-1; O14786; inhibition, % at 25 µM; 360,000 compounds, 0.85% hits; FAM-RPARPAR peptide binding to NRP-1, fluorescence polarization;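 active = inhibition or corrected inhibition above about 18%, plus a signal ratio from 0.5 to 1.5, limit read from the data, passing the limit was not always enough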
Target sequence (O14786 whole entry, looked up): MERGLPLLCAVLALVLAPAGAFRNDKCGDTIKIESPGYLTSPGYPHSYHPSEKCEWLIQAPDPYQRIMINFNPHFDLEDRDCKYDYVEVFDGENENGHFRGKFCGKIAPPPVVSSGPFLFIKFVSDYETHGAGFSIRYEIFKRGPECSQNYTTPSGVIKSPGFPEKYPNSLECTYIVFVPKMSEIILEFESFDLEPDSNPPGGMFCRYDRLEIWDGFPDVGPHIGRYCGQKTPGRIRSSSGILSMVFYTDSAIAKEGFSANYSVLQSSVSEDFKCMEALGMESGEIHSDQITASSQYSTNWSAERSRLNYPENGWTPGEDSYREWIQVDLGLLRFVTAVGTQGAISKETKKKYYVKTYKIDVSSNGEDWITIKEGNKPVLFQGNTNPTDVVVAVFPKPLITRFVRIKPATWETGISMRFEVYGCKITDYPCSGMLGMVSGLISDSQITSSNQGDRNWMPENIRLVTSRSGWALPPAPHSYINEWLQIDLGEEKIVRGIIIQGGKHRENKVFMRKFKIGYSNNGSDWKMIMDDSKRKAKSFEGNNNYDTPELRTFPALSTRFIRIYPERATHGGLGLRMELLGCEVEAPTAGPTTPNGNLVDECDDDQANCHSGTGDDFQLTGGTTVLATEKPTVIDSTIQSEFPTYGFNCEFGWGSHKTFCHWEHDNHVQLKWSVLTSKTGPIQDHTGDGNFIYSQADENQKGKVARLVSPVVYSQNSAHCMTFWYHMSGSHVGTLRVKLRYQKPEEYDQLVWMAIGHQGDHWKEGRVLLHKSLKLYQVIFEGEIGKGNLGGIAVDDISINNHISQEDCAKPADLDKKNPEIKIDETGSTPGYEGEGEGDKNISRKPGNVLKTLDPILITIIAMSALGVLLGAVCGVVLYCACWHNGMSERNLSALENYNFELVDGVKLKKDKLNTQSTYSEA
AI-2 QS modul = Vibrio harveyi AI-2 quorum sensing modulation; AID 2094; activity change, % at 7.5 µM; 300,000 compounds, 0.4% hits; Vibrio harveyi JMH597 AI-2 luminescence/OD600 ratio, 9 h; hits give low values; strain lacks LuxN and CqsS sensors; 0 = neutral-control median; in the data active = activity change below about -75%, passing the limit was not always enough; inconclusive = no clear call, values can overlap the other calls;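 note: luminescence divided by OD600 gain over 9 h not by final OD600 alone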
V-ATPase pHluor = yeast V-ATPase proton transport regulation by pHLuorin; S. cerevisiae, pHLuorin cytosolic pH fluorescence; response, % at 10 µM; 350,000 compounds, 0.37% hits; in the data active = response mostly above about 7.3%, no sharp cut-off; inactive = mostly below about 5.4%; note: actives read high
JMH597 growth rt = retest Vibrio harveyi JMH597 growth inhibition | shares compounds with AI-2 QS modul | OD600 absorbance, 9 h; lacks LuxN and CqsS sensors | growth inhibition, % at 7.5 µM | 750 compounds, 1% hits;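 active = every replicate shows growth inhibition above 50%; inconclusive = at least half, but not all, replicates pass that cutoff; inactive = fewer than half of replicates pass it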
BB721 const-QS lum = retest counter-screen: luminescence loss in constitutive-on quorum sensing strain BB721; shares compounds with AI-2 QS modul; inhibition, % at 7.5 µM; Vibrio harveyi BB721 luminescence, 9 h; 750 compounds, 95% hits;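 active = inhibition above about 80% in every replicate, not just on average, limit read from the data; inconclusive = at least half of replicates past the limit, but not all; inactive = fewer than half of replicates past the limit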
BB721 growth = retest: inhibitors of Vibrio harveyi BB721 growth. shares compounds with AI-2 QS modul. OD600 absorbance, 9 h. growth inhibition, % at 7.5 µM. 750 compounds, 3% hits. AID 2728;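 active = every replicate shows growth inhibition above 50%; inconclusive = at least half but not all replicates above 50% inhibition; inactive = under half of replicates above 50% inhibition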
JMH597 AI-2 mod = Vibrio harveyi AI-2 signaling luminescence modulation – JMH597 strain, confirmation; shares compounds with AI-2 QS modul; Vibrio harveyi JMH597 AI-2 quorum sensing luminescence, 9 h; luxN and CqsS knockout, AI-2 only; AID 2736; inhibition, % at 7.5 µM; 750 compounds, 97% hits;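 active = every replicate shows more than 75% inhibition of signal versus neutral control wells; inconclusive = half to three quarters of replicates exceed 75% inhibition; inactive = fewer than half of replicates exceed 75% inhibition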
Numbers stand for hits; - = inactive; ? = inconclusive; . = no result shown.

SMILES | Yeast superoxide | T cruzi repl | HIF activator | NRP1-CendR mod | AI-2 QS modul | V-ATPase pHluor | JMH597 growth rt | BB721 const-QS lum | BB721 growth | JMH597 AI-2 mod
O=C(Cn1c(=O)sc2ccccc21)Nc1ccc(S(=O)(=O)N2CCCCC2)cc1 | - | - | - | - | -90 | - | - | 96 | - | 99
Oc1cc(O)c(CN2CCOCC2)cc1CN1CCOCC1 | . | . | . | - | . | - | . | . | . | .
Cc1cccc(OCC(=O)Nc2ccc(S(=O)(=O)N3CCCC3)cc2)c1 | - | - | - | - | -97 | - | - | 99 | - | 100
CCN(CC)S(=O)(=O)c1ccc(NC(=O)Cn2c(=O)sc3ccccc32)cc1 | - | - | - | - | -82 | - | - | 91 | - | 94
COc1ccc(CNC(=O)Nc2ccccc2)cc1 | - | - | - | - | -88 | - | - | 95 | - | 96
CCCc1nnc(NC(=O)c2nc(S(=O)(=O)Cc3ccc(C)cc3)ncc2Cl)s1 | - | - | - | - | - | - | . | . | . | .
CN(C)S(=O)(=O)c1ccc(NC(=O)COC(=O)c2ccccn2)cc1 | - | - | - | - | -87 | - | - | 96 | - | 97
CCNC(=S)Nc1ccc2c(c1)c(=O)n(C)n2CC=C(C)C | . | . | . | - | . | . | . | . | . | .
O=C(NC1CCN(S(=O)(=O)c2ccc(Cl)cc2)CC1)c1cccnc1 | - | - | - | - | - | - | . | . | . | .
c1ccc(COc2ccccc2CNC2CCCC2)cc1 | - | - | - | - | - | - | . | . | . | .
CSc1ccc(C2N=C(c3ccccc3)NO2)cc1 (centres undefined) | - | - | - | - | -85 | - | - | 95 | - | 96
Cc1ccccc1Nc1ccc2nonc2c1[N+](=O)[O-] | - | - | - | - | - | - | . | . | . | .
O=C(O)c1ccc(N/N=C/c2c[nH]c3ccccc23)cc1 | - | - | - | - | - | - | . | . | . | .
CC(=O)c1n[nH]nc1Nc1nc(C)cc(C)n1 | - | - | - | - | - | - | . | . | . | .
O=C(Nc1cc(-c2ccccc2)[nH]n1)c1ccccc1F | - | - | - | - | -86 | - | - | 92 | - | 94
CC1CCN(CCCNC(=O)CN2C(=O)CSc3ccc(S(=O)(=O)N4CCOCC4)cc32)CC1 | - | - | - | - | - | - | . | . | . | .
O=C(Nc1ccc(F)cc1)Nc1ccc(S(=O)(=O)N2CCCC2)cc1 | - | . | . | - | . | - | . | . | . | .
COC(=O)[C@@H]1C[C@H]1[C@@H](NC(=O)c1cc(C)on1)c1ccccc1 | - | - | - | - | - | - | . | . | . | .
COc1ccc2nc3sc(C(=O)N4CCN(C)CC4)cc3cc2c1 | - | - | - | - | -86 | - | - | 89 | - | 93
CN(C)S(=O)(=O)c1cc(NC(=O)COC(=O)CC2CC3CCC2C3)ccc1Cl (centres undefined) | - | . | . | - | . | - | . | . | . | .
COc1cccc(CNC(=O)C2CCN(Cc3cnn(-c4ccccc4)c3-n3cccc3)CC2)c1 | - | - | - | - | - | - | . | . | . | .
O=C(Nc1cc(-c2ccccc2)[nH]n1)c1ccccc1 | - | - | - | 25 | -79 | - | - | 88 | - | 93
COc1ccc(NC(=O)c2cc3c(COC(C)=O)cnc(C)c3oc2=Nc2cccc(C(=O)O)c2)c(OC)c1 | - | - | - | - | - | - | . | . | . | .
CC(=O)c1cccc(NC(=O)COC(=O)c2ccccc2C)c1 | - | - | - | - | -90 | - | - | 98 | - | 99
Cc1cc(C(=O)c2ccccc2)cc(C)c1O | . | . | . | - | . | - | . | . | . | .
SMILES | Yeast superoxide | T cruzi repl | HIF activator | NRP1-CendR mod | AI-2 QS modul | V-ATPase pHluor | JMH597 growth rt | BB721 const-QS lum | BB721 growth | JMH597 AI-2 mod
O/N=C/Cc1[nH]c2ccccc2c1-c1ccccc1 | - | - | - | - | -96 | - | - | 95 | - | 99
COc1ccc(CCNCC(O)COc2ccc(Cl)cc2)cc1OC (centres undefined) | - | - | - | - | - | - | . | . | . | .
C=CCNC(=O)C1CCN(S(=O)(=O)c2ccc3ccccc3c2)CC1 | - | - | - | - | -81 | - | - | - | - | 99
O=C(COC(=O)C1=COCCO1)Nc1ccccc1 | - | - | - | - | - | - | . | . | . | .
Cc1ccccc1-n1ncc2c1CC(C)(C)CC2NC(=O)C1CCC1 (centres undefined) | - | - | - | - | - | - | . | . | . | .
CC(C)n1nc(C(=O)Nc2ccc3c(c2)OCO3)c2ccccc2c1=O | - | . | . | - | . | - | . | . | . | .
CCCC1(c2ccccc2)NC(=O)N(CC(=O)NCc2ccc(C)cc2)C1=O (centres undefined) | - | - | - | - | -91 | - | - | 89 | - | 94
Nc1c(S(=O)(=O)c2ccccc2)nnn1-c1ccccc1 | - | - | - | - | -97 | - | - | 100 | - | 100
O=C(COc1ccc(Br)cc1)Nc1ccc(S(=O)(=O)Nc2ccccn2)cc1 | . | - | - | - | -87 | - | - | 94 | - | 98
COc1ccc(CC(=O)O/N=C(\N)c2ccccn2)cc1 | - | - | - | - | ? | - | - | 84 | - | 88
CC1CCCCN1C(=O)c1cc(-c2ccc3c(c2)OCO3)on1 (centres undefined) | - | - | - | - | - | - | . | . | . | .
CSc1ncnc2c1ncn2CCCNCCc1ccccn1 | . | . | . | - | . | - | . | . | . | .
O=C(Nc1ccc(Cc2ccncc2)cc1)c1ccc(Br)o1 | - | - | - | - | -81 | - | - | 88 | - | 94
CCCSc1nsc(NC(=O)c2cccnc2OCC)n1 | - | - | - | - | -95 | - | - | 100 | - | 100
CCc1ccc(C(=O)NNC(=O)CN2C(=O)NC(CC)(c3ccccc3)C2=O)cc1 (centres undefined) | - | - | - | - | -83 | - | - | 88 | - | 94
Nc1nc(SCC(=O)Nc2ccc(Oc3ccccc3)cc2)n[nH]1 | - | - | - | - | -90 | - | - | 95 | - | 97
Cc1cc(NS(=O)(=O)c2ccc(NC(=O)CCc3ccccc3)cc2)no1 | - | - | - | - | -91 | - | - | 95 | - | 97
O=C1CCCN1CCC1CCCCN1Cc1nc(-c2cnccn2)no1 (centres undefined) | - | - | - | - | - | - | . | . | . | .
O=C(COC(=O)c1ccc(C(F)(F)F)cc1)Nc1cccc(S(=O)(=O)NC2=NCCCCC2)c1 | - | . | . | - | . | - | . | . | . | .
CC(C)(C)c1ccc(OCC(=O)NN2Cc3ccccc3C2=N)cc1 | - | - | - | - | -89 | - | - | ? | - | 88
O=C(Cn1c(=O)sc2ccccc21)Nc1ccccc1 | - | - | - | - | - | - | . | . | . | .
